Experimental data as given in ChEMBL document CHEMBL4680189, “Immunosuppressive properties of amino acid and peptide derivatives of mycophenolic acid” (Eur J Med Chem, 2020).
Active and inactive are the calls of the source. No cut-off for these calls is given here. Where a SMILES comes first, the peptide text is derived from it. [ ]: non-standard residue; d: D form. The star is where a group is joined. Mycophenolyl = COc1c(C)c2c(c(O)c1C/C=C(\C)CCC(=O)*)C(=O)OC2; Arg(NO2) = N=C(NCCC[C@H](N)C(=O)O)N[N+](=O)[O-]; βAla = NCCC(=O)O

Columns and labels:
Jurkat [1] = assay: Immunosuppression-mediated cytotoxicity against human Jurkat T cells assessed as reduction in cell viability incubated for 48 hrs by MTT assay; format: cell-based
Summary of the method: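 Jurkat cells in RPMI-1640 with 10% FBS and P/S, 50×10^3 cells/well, exposed in triplicate to serial dilutions from 1 mg/mL (DMSO/medium) for 48 h at 37 °C, 5% CO2. MTT (5 mg/ml) then added for 3 h. Formazan dissolved in 0.4 N HCl–isopropanol, absorbance read at 570 nm. IC50 from curve fitting; viability at 1 mg/mL used where IC50 could not be reached.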

[2] = Immunosuppression-mediated antiproliferative activity against anti-CD3/anti-CD28-stimulated human PBMC cells assessed as inhibition of cell growth incubated for 72 hrs by VPD450 staining based flow cytometry; format: functional
Summary of the method: (§1)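 Cells stained with VPD450 (2 μL of 1 mM dye per 10-30×10^6 cells in 1 mL PBS, 15 min, 37 °C), washed. PBMC: 50×10^3 cells/well with anti-CD3/anti-CD28, serial compound dilutions, 72 h. Jurkat: 50×10^3 cells/well, 48 h. 37 °C, 5% CO2, triplicate. Dye dilution by flow cytometry; EC50 from curve fit.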

Jurkat [3] = assay: Immunosuppression-mediated antiproliferative activity against human Jurkat T cells assessed as inhibition of cell growth incubated for 48 hrs by VPD450 staining based flow cytometry; format: functional; summary of the method: as §1
[4] = Immunosuppression-mediated cytotoxicity against anti-CD3/anti-CD28-stimulated human PBMC cells assessed as reduction in cell viability incubated for 72 hrs by MTT assay; format: cell-based
Summary of the method: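 PBMC from buffy coats of healthy donors, isolated on a Ficoll gradient with erythrocyte lysis. Plated at 50×10^3 cells/well with anti-CD3/anti-CD28, serial compound dilutions, in triplicate. Incubated 72 h, 37 °C, 5% CO2. MTT added for 3 h, formazan dissolved in acidified isopropanol (0.4 N HCl), A570 read. Three donors averaged; IC50 from curve fit.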

[5] = Selectivity index, ratio of IC50 for cytotoxicity against human PBMC by MTT assay to EC50 for antiproliferative activity against human PBMC by VPD450 staining based flow cytometry
Summary of the method: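 Ratio of the MTT cytotoxicity IC50 (72 h, stimulated PBMC) to the VPD450 antiproliferative EC50 (72 h, stimulated PBMC), both from fitted concentration-response curves.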

[6] = Selectivity index, ratio of IC50 for cytotoxicity against human Jurkat T cells by MTT assay to EC50 for antiproliferative activity against human Jurkat T cells by VPD450 staining based flow cytometry
Summary of the method: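 Jurkat IC50 from the 48 h MTT assay (50×10^3 cells/well, triplicate) divided by Jurkat EC50. […] Cells treated 48 h with serial dilutions, then dye dilution read by flow cytometry and fitted.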

PBMC = assay: Immunosuppression-mediated antiproliferative activity against anti-CD3/anti-CD28-stimulated human PBMC cells assessed as inhibition of cell growth incubated for 72 hrs in presence of GMP by VPD450 staining based flow cytometry; format: functional
Summary of the method: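 VPD450-stained PBMC, 50×10^3 cells/well, anti-CD3/anti-CD28 stimulation, serial compound dilutions plus GMP at 50 μM in the well. Incubated 72 h at 37 °C, 5% CO2, in triplicate. Proliferation read by flow cytometry as dye dilution and expressed relative to controls.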

Jurkat [7] = assay: Immunosuppression-mediated cytotoxicity against human Jurkat T cells assessed as reduction in cell viability at 1 mg/ml incubated for 48 hrs by MTT assay relative to control; format: cell-based
Summary of the method: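 Jurkat cells (RPMI-1640, 10% FBS) plated at 50×10^3 cells/well and exposed to 1 mg/mL compound (1 mg in 20 μL DMSO, made up to 1 mL with medium). 48 h at 37 °C, 5% CO2, in triplicate. MTT (5 mg/mL stock) for 3 h, acidified isopropanol, A570. Viability calculated at that concentration.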

SMILES | IC50 (Jurkat [1]) | EC50 [2] | EC50 (Jurkat [3]) | IC50 [4] | Ratio IC50/EC50 [5] | Ratio IC50/EC50 [6] | Activity (PBMC) | Activity (Jurkat [7])
CC[C@H](C)[C@H](NC(=O)CC/C(C)=C/Cc1c(O)c2c(c(C)c1OC)COC2=O)C(=O)O | 73.7 µM | 9 µM | 2.3 µM | 20.9 µM | 2.3 | 33 | inactive | 
COC(=O)C(NC(=O)CC/C(C)=C/Cc1c(O)c2c(c(C)c1OC)COC2=O)C(=O)OC | 101 µM | 11 µM | 65 µM | 3.5 µM | 0.3 | 1.6 | inactive | 
COc1c(C)c2c(c(O)c1C/C=C(\C)CCC(=O)N[C@H](C(=O)O)[C@@H](C)O)C(=O)OC2 | 43 µM | 119 µM | 83 µM | 82 µM | 0.7 | 0.5 | inactive | 
COc1c(C)c2c(c(O)c1C/C=C(\C)CCC(=O)N[C@H](CCCNC(=N)N[N+](=O)[O-])C(=O)O)C(=O)OC2 |  | 588 µM | 1040 µM | 422 µM | 0.7 |  | inactive | 75.14%
COC(=O)[C@H](CCCNC(=N)N[N+](=O)[O-])NC(=O)CC/C(C)=C/Cc1c(O)c2c(c(C)c1OC)COC2=O | 347 µM | 77 µM | 22.3 µM | 14 µM | 0.2 | 16 | inactive | 
COC(=O)C[C@H](NC(=O)CC/C(C)=C/Cc1c(O)c2c(c(C)c1OC)COC2=O)C(=O)OC | 20 µM | 8 µM | 16.7 µM | 18 µM | 2.2 | 1.2 | inactive | 
COC(=O)[C@@H](CCCNC(=N)N[N+](=O)[O-])NC(=O)CC/C(C)=C/Cc1c(O)c2c(c(C)c1OC)COC2=O | 572 µM | 95.6 µM | 69 µM | 71 µM | 0.7 | 8.2 | inactive | 
COc1c(C)c2c(c(O)c1C/C=C(\C)CCC(=O)N[C@@H](CCCNC(=N)N[N+](=O)[O-])C(=O)O)C(=O)OC2 |  | 132 µM | 1190 µM | 283 µM | 2.2 |  | inactive | 59.12%
COc1c(C)c2c(c(O)c1C/C=C(\C)CCC(=O)N[C@@H](CC(=O)O)C(=O)O)C(=O)OC2 | 540 µM | 211 µM | 396 µM | 50 µM | 0.2 | 1.4 | inactive | 
COC(=O)[C@H](NC(=O)CC/C(C)=C/Cc1c(O)c2c(c(C)c1OC)COC2=O)[C@H](C)O | 115 µM | 9 µM | 14 µM | 69 µM | 7.3 | 8.3 | inactive | 
COc1c(C)c2c(c(O)c1C/C=C(\C)CCC(=O)N[C@@H](C(=O)O)[C@H](C)O)C(=O)OC2 | 229 µM | 122 µM | 21.4 µM | 118 µM | 1 | 11 | inactive | 
COC(=O)[C@H](CCCNC(=N)N[N+](=O)[O-])NC(=O)[C@@H]1CCCN1C(=O)[C@H](CCCCNC(=O)CN)NC(=O)[C@@H](NC(=O)CC/C(C)=C/Cc1c(O)c2c(c(C)c1OC)COC2=O)[C@@H](C)O (Mycophenolyl-TK(Gly)P[Arg(NO2)]-OMe) |  | 590 µM | 1030 µM | 628 µM | 1.1 |  |  | 53.4%
CC[C@H](C)[C@H](N)C(=O)NCCCC[C@H](NC(=O)[C@@H](NC(=O)CC/C(C)=C/Cc1c(O)c2c(c(C)c1OC)COC2=O)[C@@H](C)O)C(=O)N1CCC[C@H]1C(=O)N[C@@H](CCCNC(=N)N[N+](=O)[O-])C(=O)OC (Mycophenolyl-TK(Ile)P[Arg(NO2)]-OMe) | 809 µM | 357 µM | 924 µM | 461 µM | 1.3 | 0.9 |  | 
COC(=O)[C@H](CCCNC(=N)N[N+](=O)[O-])NC(=O)[C@@H]1CCCN1C(=O)[C@H](CCCCNC(=O)[C@@H](N)CC(C)C)NC(=O)[C@@H](NC(=O)CC/C(C)=C/Cc1c(O)c2c(c(C)c1OC)COC2=O)[C@@H](C)O (Mycophenolyl-TK(Leu)P[Arg(NO2)]-OMe) |  | 551 µM | 801 µM | 687 µM | 1.2 |  |  | 67.04%
COC(=O)[C@H](CCCNC(=N)N[N+](=O)[O-])NC(=O)[C@@H]1CCCN1C(=O)[C@H](CCCCNC(=O)CCN)NC(=O)[C@@H](NC(=O)CC/C(C)=C/Cc1c(O)c2c(c(C)c1OC)COC2=O)[C@@H](C)O (Mycophenolyl-TK(βAla)P[Arg(NO2)]-OMe) | 1020 µM | 211 µM | 941 µM | 526 µM | 2.5 | 1.1 | inactive | 
COC(=O)[C@@H](NC(=O)[C@H](CCCCNC(=O)[C@H](C)N)NC(=O)[C@@H]1CCCN1C(=O)[C@H](CCCNC(=N)N[N+](=O)[O-])NC(=O)CC/C(C)=C/Cc1c(O)c2c(c(C)c1OC)COC2=O)[C@@H](C)O (Mycophenolyl-[Arg(NO2)]PK(Ala)T-OMe) |  | 168 µM | 839 µM | 750 µM | 4.5 |  | inactive | 53.9%
COC(=O)[C@@H](NC(=O)[C@H](CCCCNC(=O)[C@@H](N)C(C)C)NC(=O)[C@@H]1CCCN1C(=O)[C@H](CCCNC(=N)N[N+](=O)[O-])NC(=O)CC/C(C)=C/Cc1c(O)c2c(c(C)c1OC)COC2=O)[C@@H](C)O (Mycophenolyl-[Arg(NO2)]PK(Val)T-OMe) |  | 129 µM | 556 µM | 548 µM | 4.3 |  | inactive | 63.35%
COc1c(C)c2c(c(O)c1C/C=C(\C)CCC(=O)O)C(=O)OC2 [MYCOPHENOLIC ACID] | 60.6 µM | 0.0301 µM | 0.3 µM | 0.14 µM | 4.6 | 228 |  | 
